Drawing on ChEMBL document CHEMBL1139878, “Rapid evolution of 6-phenylpurine inhibitors of protein kinase B through structure-based design” (J Med Chem, 2007), this text covers IC50, GI50 and Activity for nine compounds.

As a reminder, the IC50 is the midpoint of a concentration-inhibition curve. By GI50 is commonly meant the concentration giving 50% growth inhibition. A low value points to greater sensitivity of the cells.

Calls of active or inactive are those of the source. The rule behind the calls is not given here.

The target in assay [1] is RAC-beta serine/threonine-protein kinase (Homo sapiens, UniProt P31751). As to the kind of experiment: Inhibition of PKBbeta by radiometric filter binding assay.
For assay [2], the target named is cAMP-dependent protein kinase (PKA) (Homo sapiens, UniProt P22694+P17612+P22612). As to the kind of experiment: Inhibition of PKA by radiometric filter binding assay. Type of assay: protein assay.
The test system of assay [3] is PC-3M. As to the kind of experiment: Inhibition of PC3M cells by SRB assay after 96 hrs. Type of assay: functional. The settings on record: Homo sapiens. Background: Sulforhodamine B stains cellular protein and so reports cell mass.
Assay [4] relates to U-87 MG. As to the kind of experiment: Decrease in pS6 protein levels in U87MG cells after 1 hr by Western blotting. In kind it is functional, cell-based. The settings on record: Homo sapiens; U-87MG ATCC. The method, boiled down:
(§1)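 U87MG glioblastoma cells were treated for 1 h across a titration of inhibitor concentrations. Phosphorylation states of PI3K-PKB-mTOR pathway components were then read out by Western blot with phospho-specific antibodies.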
For orientation: Immunoblotting shows a protein as a band on a membrane.

In assay [5] the target is T1, Serine/threonine-protein kinase AKT (Homo sapiens, UniProt P31751+Q9Y243+P31749). As to the kind of experiment: Inhibition of GSK3-beta phosphorylation in PC3M cells after 1 hr by ELISA. Type of assay: functional, cell-based.
For assay [6], the system named is U-87 MG. As to the kind of experiment: Inhibition of U87MG cells by SRB assay after 96 hrs. In kind it is functional, U-87MG ATCC. To be noted: Homo sapiens.
Assay [7] deals with Cytochrome P450 2C19 (Homo sapiens, UniProt P33261). As to the kind of experiment: Inhibition of CYP2C19. Type of assay: ADME.
Assay [8] relates to U-87 MG. The assay can be described thus: Decrease in pFKHR protein levels in U87MG cells after 1 hr by Western blotting. In kind it is functional, cell-based. To be noted: Homo sapiens; U-87MG ATCC. The method, boiled down: as §1
The target in assay [9] is T1, Serine/threonine-protein kinase AKT. As to the kind of experiment: Inhibition of GSK3-beta phosphorylation in U87MG cells by ELISA. In kind it is functional, cell-based. The settings on record: u-87mg atcc.
In assay [10] the test system is HCT-116. As to the kind of experiment: Inhibition of HCT116 cells by SRB assay after 96 hrs. Type of assay: functional. To be noted: Homo sapiens, HCT-116, 96 h.
Assay [11] deals with Cytochrome P450 2D6 (Homo sapiens, UniProt P10635). As to the kind of experiment: Inhibition of CYP2D6. Type of assay: ADME.
In assay [12] the test system is U-87 MG. The assay can be described thus: Increase in pSer473-PKB protein levels in U87MG cells after 1 hr by Western blotting. To be noted: Homo sapiens; U-87MG ATCC. Type of assay: functional, cell-based. The method, boiled down: as §1
In assay [13] the target is Cytochrome P450 3A4 (Homo sapiens, UniProt P08684). The assay can be described thus: Inhibition of CYP3A4. Type of assay: ADME.
Assay [14] relates to U-87 MG. As to the kind of experiment: Decrease in pGSK3-beta protein levels in U87MG cells after 1 hr by Western blotting. Type of assay: functional, cell-based. The settings on record: Homo sapiens; U-87MG ATCC. A digest of the protocol: as §1
For assay [15], the target named is Cytochrome P450 2C9 (Homo sapiens, UniProt P11712). The assay can be described thus: Inhibition of CYP2C9. Type of assay: ADME.
Assay [16] deals with T2, Cytochrome P450 1A2 (Homo sapiens, UniProt P05177).
T2 sequence (P05177 whole entry): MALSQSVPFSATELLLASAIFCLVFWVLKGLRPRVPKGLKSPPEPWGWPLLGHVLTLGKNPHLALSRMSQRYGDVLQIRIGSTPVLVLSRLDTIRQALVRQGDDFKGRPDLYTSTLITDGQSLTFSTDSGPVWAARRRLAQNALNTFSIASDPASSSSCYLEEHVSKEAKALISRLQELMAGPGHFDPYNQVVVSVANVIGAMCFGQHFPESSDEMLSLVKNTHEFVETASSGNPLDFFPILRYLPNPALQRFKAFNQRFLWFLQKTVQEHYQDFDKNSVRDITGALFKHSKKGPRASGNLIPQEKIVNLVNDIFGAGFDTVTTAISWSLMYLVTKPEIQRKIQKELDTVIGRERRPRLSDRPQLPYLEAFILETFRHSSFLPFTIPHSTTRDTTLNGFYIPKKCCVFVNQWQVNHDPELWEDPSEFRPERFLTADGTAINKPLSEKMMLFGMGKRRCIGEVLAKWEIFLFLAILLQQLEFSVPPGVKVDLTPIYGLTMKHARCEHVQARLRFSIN
As to the kind of experiment: Inhibition of CYP1A2. Type of assay: ADME.

RAC-beta serine/threonine-protein kinase, sequence (P31751 whole entry): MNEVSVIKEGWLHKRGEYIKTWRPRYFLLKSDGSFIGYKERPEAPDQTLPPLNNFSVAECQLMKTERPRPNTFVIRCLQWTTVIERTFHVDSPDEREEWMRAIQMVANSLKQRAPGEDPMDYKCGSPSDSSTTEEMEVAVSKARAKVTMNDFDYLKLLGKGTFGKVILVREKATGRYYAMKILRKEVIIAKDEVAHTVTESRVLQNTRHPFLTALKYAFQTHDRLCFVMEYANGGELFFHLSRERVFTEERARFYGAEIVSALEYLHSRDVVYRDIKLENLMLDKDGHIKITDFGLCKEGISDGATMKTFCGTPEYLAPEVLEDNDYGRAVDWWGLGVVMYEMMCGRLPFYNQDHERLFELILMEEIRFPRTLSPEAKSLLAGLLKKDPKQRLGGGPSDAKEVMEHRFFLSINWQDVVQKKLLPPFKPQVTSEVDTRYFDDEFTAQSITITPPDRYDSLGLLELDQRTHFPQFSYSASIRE
Cytochrome P450 2C9, sequence (P11712 whole entry): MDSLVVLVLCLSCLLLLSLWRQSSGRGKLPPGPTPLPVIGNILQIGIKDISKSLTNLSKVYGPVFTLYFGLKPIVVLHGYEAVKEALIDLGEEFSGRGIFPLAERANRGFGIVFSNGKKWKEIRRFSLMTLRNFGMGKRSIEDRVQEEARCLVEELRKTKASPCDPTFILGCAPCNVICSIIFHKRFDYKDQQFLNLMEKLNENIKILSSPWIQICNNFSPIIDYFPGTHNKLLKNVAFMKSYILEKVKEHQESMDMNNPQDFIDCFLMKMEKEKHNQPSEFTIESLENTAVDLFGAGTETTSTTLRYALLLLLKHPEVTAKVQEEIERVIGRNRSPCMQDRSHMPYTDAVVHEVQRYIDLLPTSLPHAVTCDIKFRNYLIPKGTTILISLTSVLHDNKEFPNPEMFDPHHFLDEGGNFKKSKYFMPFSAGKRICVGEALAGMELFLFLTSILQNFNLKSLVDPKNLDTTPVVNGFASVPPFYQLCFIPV
Cytochrome P450 2C19, sequence (P33261 whole entry): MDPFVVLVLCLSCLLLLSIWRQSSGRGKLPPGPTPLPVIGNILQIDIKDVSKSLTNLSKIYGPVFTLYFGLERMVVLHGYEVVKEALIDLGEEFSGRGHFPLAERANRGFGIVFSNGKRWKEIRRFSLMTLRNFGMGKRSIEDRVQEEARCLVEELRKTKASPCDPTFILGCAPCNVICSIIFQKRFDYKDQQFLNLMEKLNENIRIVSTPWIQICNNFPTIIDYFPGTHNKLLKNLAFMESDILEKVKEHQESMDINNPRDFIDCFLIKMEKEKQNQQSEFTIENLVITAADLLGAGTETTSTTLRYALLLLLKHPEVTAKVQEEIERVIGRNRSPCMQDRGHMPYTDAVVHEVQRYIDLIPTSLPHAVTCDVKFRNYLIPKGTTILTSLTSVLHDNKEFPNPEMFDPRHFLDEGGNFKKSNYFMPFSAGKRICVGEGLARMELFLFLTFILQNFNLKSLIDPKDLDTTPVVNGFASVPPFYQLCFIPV
Cytochrome P450 2D6, sequence (P10635 whole entry): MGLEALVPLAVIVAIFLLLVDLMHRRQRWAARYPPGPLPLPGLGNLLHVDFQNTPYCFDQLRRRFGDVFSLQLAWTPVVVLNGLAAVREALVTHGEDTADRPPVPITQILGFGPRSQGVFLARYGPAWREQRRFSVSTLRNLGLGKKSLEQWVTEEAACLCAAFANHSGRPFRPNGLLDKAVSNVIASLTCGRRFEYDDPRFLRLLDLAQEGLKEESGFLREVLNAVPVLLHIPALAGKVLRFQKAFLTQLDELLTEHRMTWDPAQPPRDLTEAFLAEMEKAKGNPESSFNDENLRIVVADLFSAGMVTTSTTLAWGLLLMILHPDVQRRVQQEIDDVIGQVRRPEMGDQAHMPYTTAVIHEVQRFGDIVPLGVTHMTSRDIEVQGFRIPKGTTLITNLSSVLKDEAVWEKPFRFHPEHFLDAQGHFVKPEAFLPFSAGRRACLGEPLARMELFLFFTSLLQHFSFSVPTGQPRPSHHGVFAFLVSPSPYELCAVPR
Cytochrome P450 3A4, sequence (P08684 whole entry): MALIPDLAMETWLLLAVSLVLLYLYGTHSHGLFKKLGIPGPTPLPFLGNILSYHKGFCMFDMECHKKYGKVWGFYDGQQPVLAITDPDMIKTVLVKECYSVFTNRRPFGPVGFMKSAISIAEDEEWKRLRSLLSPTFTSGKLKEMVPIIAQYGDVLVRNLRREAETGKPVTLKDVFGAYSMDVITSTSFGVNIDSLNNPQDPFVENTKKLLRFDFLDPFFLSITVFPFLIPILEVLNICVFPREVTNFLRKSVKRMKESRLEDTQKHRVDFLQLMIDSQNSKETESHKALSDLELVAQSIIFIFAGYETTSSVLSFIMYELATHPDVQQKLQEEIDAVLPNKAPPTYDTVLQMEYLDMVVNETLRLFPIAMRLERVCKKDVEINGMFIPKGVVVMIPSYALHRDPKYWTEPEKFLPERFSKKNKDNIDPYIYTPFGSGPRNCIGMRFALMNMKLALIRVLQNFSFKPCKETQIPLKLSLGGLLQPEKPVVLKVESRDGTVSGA

On to `CNCc1ccc(-c2ncnc3[nH]cnc23)cc1`, for which the IC50 was 6.9 µM in assay [1] and 5.2 µM in assay [2]. Besides, the GI50 in assay [3] is > 50 µM.
For the compound `NC(Cc1ccccc1)c1ccc(-c2ncnc3[nH]cnc23)cc1` (centres undefined), the IC50 is 0.43 µM in assay [1] and 0.61 µM in [2]. This compound also yielded a GI50 in [3] of 32 µM.
Take `CNC(c1ccc(Cl)cc1)c1ccc(-c2ncnc3[nH]cnc23)cc1` (centres undefined): the half-maximal inhibitory concentration (IC50) in assay [1] was 0.01 µM; in [2], 0.015 µM. The 50% growth inhibitory concentration (GI50) in [3] amounted to 16 µM.
Consider `NC(c1ccc(Cl)cc1)c1ccc(-c2ncnc3[nH]cnc23)cc1` (centres undefined), for which, in assay [1], the IC50 stood at 0.009 µM. The compound further came in with a GI50 in assay [3] of 28 µM.
For `NC(c1ccccc1)c1ccc(-c2ncnc3[nH]cnc23)cc1` (centres undefined), in that order: 0.4 µM and 32 µM.
Regarding `CNCc1cccc(-c2ncnc3[nH]cnc23)c1`, the IC50 in assay [1] stood at 1.6 µM; in assay [2], 5.5 µM. For the same compound, the GI50 in assay [3] is > 50 µM.
For the compound `NCCc1cccc(-c2ncnc3[nH]cnc23)c1`, in [1], the IC50 is 3.2 µM. The GI50 in assay [3] was > 50 µM.
As for `Clc1ccc(C2(c3ccc(-c4ncnc5[nH]cnc45)cc3)CCNCC2)cc1`, the result in [4], in assay [8], in [12] and in [14] was Active. The IC50 is 6 µM in assay [5]; 1.6 µM in assay [7]; 0.033 µM in [2]; 1.9 µM in assay [9]; > 10 µM in assay [11]; 10 µM in assay [13]. In addition, the half-inhibitory concentration (IC50) in assay [15] and in assay [16] was > 10 µM each time. Besides, the GI50 in [6] is 8.7 µM; in assay [3], 4.5 µM; in assay [10] it was 5.7 µM.
The compound `NCCc1ccc(-c2ncnc3[nH]cnc23)cc1` gave an IC50 in assay [1] of 9.5 µM.
